An excerpt weighted towards active compounds, which were near 2.9% of everything screened.
MEKK2mut PB1 HTS: signal of MEK5 binding to mutant human MEKK2 PB1 domain | bead flow cytometry, Alexa488-MEK5 binding to MEKK2 mutant | percent response, % at 10 µM | actives 0.35% (n = 290,000) | AID 1530; in the data active = percent response above about 24%, passing the limit was not always enough
Apaf1 inhib: human Apaf-1 inhibition; AID 489030; actives 0.71% (n = 330,000); reconstituted apoptosome caspase-3 activity, DEVD-Rh110 fluorescence; inhibition, % at 20 µM; active = inhibition of at least 40% at 20 µM;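 also: plate controls were DMSO wells for no effect and DEVD-CHO caspase inhibitor wells for full effect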
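Material: reconstituted apoptosome with Apaf-1, cytochrome c, caspase-9, procaspase-3, dATP / Buffer or medium: pH 7.5 Hepes buffer with CHAPS, BSA, DTT / Also added: cytochrome c with DEVD-Rh110 / Schedule: compound with Apaf-1, dATP, procaspase-3 30 min, then 50 min reaction, room temperature / Technique: rhodamine 110 fluorescence at Ex 480/Em 540 nm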
MEKK2 WT-MEK5: raises or lowers MEK5 binding to wildtype human MEKK2 PB1 domain. bead flow cytometry, Alexa488-MEK5 binding to MEKK2 WT; actives lie on both sides. binding response (% of control), % at 10 µM. actives 1.1% (n = 290,000). Q9Y2U5; in the data active = binding response below about 67% or above about 130%
MEKK3 PB1 HTS: MEKK3-MEK5 PB1 interaction, increase or decrease | AID 1529 | bead-based flow cytometry, Alexa488-MEK5 binding to MEKK3; actives lie on both sides; 0 = blocked by unlabeled MEK5, 100 = vehicle | binding response (% of control), % at 10 µM | actives 1.4% (n = 290,000) | Q99759;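 active = binding response more than 3 SD above or below the average of its plate-row segment, actives on both sides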;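 also: Alexa488 bead fluorescence after subtracting the streptavidin-only scavenger bead signal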
Target sequence (Q99759 whole entry, looked up): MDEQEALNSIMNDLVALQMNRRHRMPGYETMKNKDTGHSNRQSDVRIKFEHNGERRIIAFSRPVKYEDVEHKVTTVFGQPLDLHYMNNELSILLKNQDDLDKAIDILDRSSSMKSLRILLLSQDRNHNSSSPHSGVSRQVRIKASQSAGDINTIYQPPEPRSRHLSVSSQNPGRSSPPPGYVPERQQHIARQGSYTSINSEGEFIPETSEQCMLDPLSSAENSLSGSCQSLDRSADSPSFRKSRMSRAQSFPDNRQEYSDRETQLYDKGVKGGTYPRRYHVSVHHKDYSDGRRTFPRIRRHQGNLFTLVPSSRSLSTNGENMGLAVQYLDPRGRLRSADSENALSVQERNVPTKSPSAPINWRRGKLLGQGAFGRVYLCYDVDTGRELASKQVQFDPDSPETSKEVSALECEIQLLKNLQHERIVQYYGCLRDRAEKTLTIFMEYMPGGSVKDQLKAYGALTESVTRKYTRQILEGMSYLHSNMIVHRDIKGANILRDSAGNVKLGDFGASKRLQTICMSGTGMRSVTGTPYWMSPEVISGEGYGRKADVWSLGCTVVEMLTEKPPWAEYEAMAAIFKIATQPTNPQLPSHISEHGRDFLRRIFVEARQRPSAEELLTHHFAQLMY
UBC13 inh: blocks human UBC13 polyubiquitin chain formation; TR-FRET; actives 0.47% (n = 330,000); P61088; AID 485273; inhibition, % at 20 µM; in the data active = inhibition above about 45%, passing the limit was not always enough
Target sequence (P61088 whole entry, looked up): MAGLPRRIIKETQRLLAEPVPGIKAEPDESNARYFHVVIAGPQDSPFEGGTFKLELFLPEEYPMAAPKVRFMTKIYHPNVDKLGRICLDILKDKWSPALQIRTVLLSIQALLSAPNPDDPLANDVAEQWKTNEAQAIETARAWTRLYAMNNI
MEKK2wt confirm: raises or lowers MEK5 binding to wildtype human MEKK2, retest | actives 2.4% (n = 5,900) | shares compounds with MEKK3 PB1 HTS | bead flow cytometry, Alexa488-MEK5 binding to MEKK2 WT; actives lie on both sides | AID 1892 | binding response (% of control), % at 10 µM; in the data active = binding response below about 16% or above about 210%; inactive = in between
MEKK2mut-MEK5: signal of MEK5 binding to mutant human MEKK2, retest; actives 2% (n = 5,900); shares compounds with MEKK3 PB1 HTS; percent response, % at 10 µM; bead flow cytometry, Alexa488-MEK5 binding to MEKK2 mutant; in the data active = percent response mostly above about 71%, no sharp cut-off; inactive = mostly below about 38%;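 also: higher means compound restores mutant binding toward wildtype level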
MEKK3 confirm: MEKK3-MEK5 PB1 inhibition, single concentration confirmation; shares compounds with MEKK3 PB1 HTS; bead flow cytometry, Alexa488-MEK5 binding to MEKK3; hits give low values; binding response (% of control), % at 10 µM; actives 1.8% (n = 5,900);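 active = binding response below 72% of control, or above a set upper limit, though filed actives all read lower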;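 also: 100% = DMSO only wells and 0% = binding blocked by excess unlabeled MEK5; lower values mean stronger disruption of MEK5 binding to MEKK3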
The depositor's hits bear a star; · = no result shown; [ ] = another dose, or the depositor's remark.

SMILES | MEKK2mut PB1 HTS | Apaf1 inhib | MEKK2 WT-MEK5 | MEKK3 PB1 HTS | UBC13 inh | MEKK2wt confirm | MEKK2mut-MEK5 | MEKK3 confirm
S=C(Nc1cccc(Cl)c1)N(CCCN1CCCC1)Cc1cccn1Cc1ccc(Cl)cc1 | 8.0 | -7.6 | 262.0* | 105.0 | 17.5 | 221.0* | 63.0 | 114.0
O=C(Nc1ccc(Cl)cc1)Nc1ccc2c(c1)N1CCN=C1S2 | 14.0 | 21.9 | 141.0* | 100.0 | 12.3 | 143.0 | 27.0 | 104.0
Cc1ccc(C)c(S(=O)(=O)NCc2cccnc2)c1 | -2.0 | 1.6 | 99.0 | 98.0 | -3.5 | · | · | ·
CC(Nc1cc(N2CCNCC2)ccc1[N+](=O)[O-])c1ccccc1 (centres undefined) | 4.0 | 5.9 | 132.0 | 163.0* | -25.7 | 129.0 | 28.0 | 106.0
COC(=O)c1cccc(-n2c(C)cc(C=O)c2C)c1 | 0.0 | 5.4 | 105.0 | 127.0 | 3.7 | · | · | ·
C=CCN1C(=O)/C(=C\C=C2\N(C)c3ccccc3C2(C)C)SC1=S | 7.0 | -2.3 | · | 75.0*[inhibitor] | -230.5 | 46.0 | -29.0 | 75.0
CCOc1cc(CNC2CCCC2)cc(Cl)c1OCc1ccccc1 | 22.0 | 14.4 | 141.0* | 105.0 | 38.4 | 115.0 | 19.0 | 103.0
O=C(c1cc(-c2ccccn2)nc2ccc(Cl)cc12)N1CCN(CCc2ccccc2)CC1 | -23.0 | 15.0 | -4.0*[inhibitor] | -1.0*[inhibitor] | -10.9 | 97.0 | -2.0 | 97.0
CCCCN(CCCC)S(=O)(=O)c1ccc(NC(=O)Cc2cccs2)cc1 | 15.0 | 7.4 | 143.0* | 112.0 | -1.1 | 104.0 | -8.0 | 104.0
Cc1c(N2C(=O)c3ccc4c5c(ccc(c35)C2=O)CC4)c(=O)n(-c2ccccc2)n1C | 8.0 | 13.0 | 99.0 | 97.0 | -35.5 | · | · | ·
Cc1ccc(-c2nsc(SCC(=O)NCC3CCCO3)n2)cc1 (centres undefined) | -9.0 | -2.7 | 93.0 | 98.0 | 1.5 | · | · | ·
Cc1ccc(C(C(=O)NC2CCCC2)N(Cc2ccccc2)C(=O)c2csnn2)o1 (centres undefined) | 0.0 | 8.8 | 103.0 | 100.0 | -2.8 | · | · | ·
CCCCCn1c(=O)c(-c2nc3ccccc3[nH]2)c(O)c2ccccc21 | 0.0 | 14.7 | 98.0 | 104.0 | -2.4 | · | · | ·
CN1CCN(CCCNC(=O)c2ccc(/C=C3\Sc4ccccc4N(Cc4ccccc4F)C3=O)cc2)CC1 | 36.0 | · | 167.0* | 97.0 | · | 190.0 | 62.0 | 110.0
CCOc1ccc(C(=O)Nc2ccc(N3CCN(C)CC3)cc2)cc1Br | 24.0* | 4.8 | 129.0 | 100.0 | 26.7 | 120.0 | 13.0 | 103.0
Cc1ccc2cc(C#N)c(SCC(=O)N3CCCC3)nc2c1 | -11.0 | -21.9 | 43.0*[inhibitor] | 45.0*[inhibitor] | 23.5 | 94.0 | -8.0 | 95.0
COC(=O)CC1C(=O)NCCN1C(=O)CSc1nnc(Nc2ccc(OC)cc2)s1 (centres undefined) | 4.0 | 6.1 | 109.0 | 122.0* | -12.1 | 98.0 | -10.0 | 99.0
Cc1ccc(-c2nc3ccccc3n3c(C)nnc23)cc1 | 1.0 | · | 97.0 | 101.0 | · | · | · | ·
N#C/C(=N\Nc1ccccc1)C(=N)N1CCOCC1 | 0.0 | -9.2 | 105.0 | 130.0* | -3.5 | 97.0 | -2.0 | 95.0
COC(=O)c1c(NC(=O)CN2CCN(C(=O)c3ccco3)CC2)c2cc(C)ccc2n1C | -2.0 | 5.7 | 93.0 | 101.0 | -14.4 | · | · | ·
CNC(=O)/C(=C\c1ccc2c(c1)OCO2)NC(=O)c1ccc(Br)cc1 | 3.0 | 14.6 | 96.0 | 103.0 | -6.4 | · | · | ·
Cc1cc(C)c(S(=O)(=O)c2ccccc2C)c(OCCN(C)C)n1 | 3.0 | 0.1 | 107.0 | 104.0 | 0.6 | · | · | ·
COc1ccc(NC(=S)N2c3ccccc3CC2C)cc1OC (centres undefined) | -5.0 | 10.8 | 85.0 | 74.0*[inhibitor] | -12.9 | 100.0 | -1.0 | 102.0
CCCN1C(=O)/C(=C/C=C2\N(CC)c3ccccc3C2(C)C)SC1=S | 151.0* | 7.7 | 134.0 | 68.0*[inhibitor] | -185.8 | 71.0 | -14.0 | 90.0
Cc1ccc(C)c(N2CCN(C(=S)Nc3ccc4nc(N5CCOCC5)cc(C)c4c3)CC2)c1 | -1.0 | 18.1 | 110.0 | 126.0 | -10.0 | · | · | ·
SMILES | MEKK2mut PB1 HTS | Apaf1 inhib | MEKK2 WT-MEK5 | MEKK3 PB1 HTS | UBC13 inh | MEKK2wt confirm | MEKK2mut-MEK5 | MEKK3 confirm
CCOC(=O)/C(N=Nc1c(C)n(C)n(-c2ccccc2)c1=O)=C(/O)c1ccccc1 | -20.0 | 0.8 | 82.0 | 77.0 | -5.7 | · | · | ·
O=C(CNc1ccccc1)N/N=C/c1ccc2c(c1)OCO2 | -1.0 | -7.3 | 104.0 | 135.0* | -19.9 | 105.0 | 5.0 | 103.0
O=C(CN1CCN(C(=O)c2cccs2)CC1)Nc1ccc(Br)cc1 | -2.0 | 5.8 | 100.0 | 99.0 | -13.8 | · | · | ·
Cc1nc2cc(-c3ccc(Cl)cc3)nn2c(NCCN(C)C)c1C | 29.0 | 8.5 | 148.0* | 113.0 | 17.7 | 132.0 | 18.0 | 110.0
O=c1c(/C=C(\O)c2ccccc2)nc2ccccc2n1-c1ccccc1 | -19.0 | 25.2 | 58.0*[inhibitor] | 81.0*[inhibitor] | -10.7 | 66.0 | -18.0 | 85.0
CCOC(=O)c1cc2cc([N+](=O)[O-])cc(OC)c2oc1=O | 6.0 | -3.7 | 108.0 | 105.0 | -8.4 | · | · | ·
O=C(NCc1ccco1)C(=O)NCC1OCCCN1S(=O)(=O)c1ccccc1 (centres undefined) | -2.0 | -3.4 | 98.0 | 98.0 | 4.4 | · | · | ·
COc1cc(CN2CCN(c3ccccc3C)CC2)cc([N+](=O)[O-])c1O | -16.0 | 10.0 | 49.0*[inhibitor] | 62.0*[inhibitor] | -30.8 | 101.0 | 2.0 | 100.0
CC(C)Cc1nnc(NC(=O)CCC(=O)NC2CCCCCC2)s1 | 5.0 | -1.5 | 99.0 | 98.0 | 1.4 | · | · | ·
O=C(CNc1ccccc1)N/N=C/c1ccc2c(c1)OCCO2 | 1.0 | 3.3 | 104.0 | 118.0 | 0.0 | · | · | ·
CC1CCCC(NC(=O)CN(C)CC(=O)Nc2cccc(F)c2)C1C (centres undefined) | · | -7.6 | · | · | 5.6 | · | · | ·
CCOC(=O)C1(C)C=C(Nc2ccc(NC(C)=O)cc2)C(=O)N1c1ccc(NC(C)=O)cc1 (centres undefined) | -3.0 | 6.7 | 100.0 | 99.0 | 1.7 | · | · | ·
CN(C)CCNc1ncnc2oc(-c3ccccc3)c(-c3ccccc3)c12 | 17.0 | 11.7 | 122.0 | 109.0 | 5.2 | · | · | ·
Nn1c(SCC(=O)Nc2ccccc2F)nnc1C1CCCCC1 | -5.0 | 4.3 | 98.0 | 98.0 | 0.0 | · | · | ·
CCn1c(SCC(=O)Nc2cc(C(C)(C)C)nn2-c2ccccc2)nnc1-c1cccs1 | 0.0 | -10.6 | 107.0 | 151.0* | 3.9 | 100.0 | -10.0 | 101.0
COc1ccc(/C=C/CN2CCCC(C(=O)c3ccc(OC)c(F)c3)C2)cc1 (centres undefined) | 20.0 | 4.7 | 140.0* | 105.0 | 5.0 | 126.0 | 11.0 | 104.0

Compound activity from PubChem BioAssay.
